Active and inactive are the calls of the source. The rule behind the calls is not given here.
Experiments:
A549 = experiment: Growth inhibition of apoptosis resistant human A549 cells assessed as reduction in cell viability incubated for 72 hrs by MTT assay; format: functional; settings: A549, 72 h
How it was run: (§1)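 Cells were grown at 37 °C, 95% humidity and 5% CO₂, trypsinized and seeded. After 24 h they were treated for 72 h with compound from 10 nM to 100 μM, prepared from a 10 mM DMSO stock, or left untreated. Viability was read as MTT reduction to formazan, with untreated control optical density set as 100%. The 50% growth-reducing concentration was derived as the mean of experiments run in sextuplicate.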

SK-MEL-28 = experiment: Growth inhibition of apoptosis resistant human SK-MEL-28 cells assessed as reduction in cell viability incubated for 72 hrs by MTT assay; format: functional; settings: SK-MEL-28, 72 h; how it was run: as §1
U373 MG = experiment: Growth inhibition of apoptosis resistant human U373 cells assessed as reduction in cell viability incubated for 72 hrs by MTT assay; format: functional, U-373MG ATCC; how it was run: as §1
MCF7 = experiment: Growth inhibition of apoptosis sensitive human MCF7 cells assessed as reduction in cell viability incubated for 72 hrs by MTT assay; format: functional; settings: MCF7, 72 h; how it was run: as §1
Hs 683 = experiment: Growth inhibition of apoptosis sensitive human Hs683 cells assessed as reduction in cell viability incubated for 72 hrs by MTT assay; format: functional; settings: Hs 683, 72 h; how it was run: as §1
B16-F10 = experiment: Growth inhibition of apoptosis sensitive mouse B16F10 cells assessed as reduction in cell viability incubated for 72 hrs by MTT assay; format: functional; settings: B16-F10, 72 h; how it was run: as §1
Homo sapiens = species on record: Homo sapiens; experiment: Antiproliferative activity against human GSC22 cells assessed as inhibition of cell proliferation at 1 uM incubated for 72 hrs by bromodeoxyuridine incorporation based immunoassay; format: functional
How it was run: (§2)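 Patient-derived glioblastoma stem-like GSC22 cells were seeded at 1×10^3 cells/well and cultured for 24 h. They were then exposed for 72 h to compound at 1 μM to 30 μM, with DMSO as vehicle control. BrdU was added for the final 4 h. Incorporation was detected with a peroxidase-conjugated anti-BrdU antibody and substrate reaction read at 450/550 nm. Data are mean ± SEM, n=3, compared with vehicle.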

[1] = Antiproliferative activity against human GSC22 cells assessed as inhibition of cell proliferation at 10 uM incubated for 72 hrs by bromodeoxyuridine incorporation based immunoassay; format: functional; how it was run: as §2

SMILES | GI50 (A549) [µM] | GI50 (SK-MEL-28) [µM] | GI50 (U373 MG) [µM] | GI50 (MCF7) [µM] | GI50 (Hs 683) [µM] | GI50 (B16-F10) [µM] | inhibition (Homo sapiens) | inhibition at 10 µM [1] [%]
C#CC[N@@+]12Cc3cc4c(cc3[C@H](C1)C1=C[C@H](Cl)[C@@H](OC)C[C@@H]12)OCO4 | > 100 | > 100 | > 100 | > 100 | > 100 | > 100 | – | –
CO[C@H]1C[C@H]2C(=C[C@@H]1c1c[nH]c3ccccc13)[C@H]1C[N@@]2Cc2cc3c(cc21)OCO3 | 18 | 9 | 9 | 23 | 24 | 4 | Active | 80 to 95
CO[C@H]1C[C@H]2C(=C[C@@H]1Cl)[C@H]1C[N@@]2Cc2cc3c(cc21)OCO3 | 6 | 26 | 51 | 17 | 6 | 7 | – | –
CO[C@H]1C[C@H]2C(=C[C@@H]1NCc1ccccc1)[C@H]1C[N@@]2Cc2cc3c(cc21)OCO3 | 59 | 65 | 72 | 44 | 67 | 10 | – | –
CO[C@H]1C[C@H]2C(=C[C@@H]1O)[C@H]1C[N@]2[C@@H](OS(C)(=O)=O)c2cc3c(cc21)OCO3 | > 100 | > 100 | > 100 | > 100 | > 100 | 72 | – | –
CO[C@H]1C[C@H]2C(=C[C@@H]1O)[C@H]1CN2Cc2cc3c(cc21)OCO3 | 5 | 8 | 31 | 13 | 4 | 8 | – | –
CO[C@H]1C=C2[C@H]3C[N@@](Cc4cc5c(cc43)OCO5)[C@H]2C[C@@H]1OC | 3 | 4 | 5 | 4 | 3 | 3 | Active | 80 to 95
CO[C@H]1C[C@H]2C(=C[C@@H]1Cl)[C@H]1C[N@@+]2([O-])Cc2cc3c(cc21)OCO3 | > 100 | > 100 | > 100 | > 100 | > 100 | > 100 | – | –
CO[C@@H]1C=C[C@@]23c4cc5c(cc4CN(C[C@@H]2O)[C@H]3C1)OCO5 [(+)-HAEMANTHAMINE] | – | – | – | – | – | – | Active | 80 to 95
CO[C@H]1C[C@H]2C(=C[C@H]1Br)[C@H]1C[N@@]2Cc2cc3c(cc21)OCO3 | 9 | 18 | 25 | 19 | 5 | 7 | – | –
CO[C@H]1C[C@H]2C(=C[C@@H]1Cl)[C@H]1C[N@@]2Cc2c1cc1c(c2I)OCO1 | > 100 | > 100 | > 100 | > 100 | > 100 | > 100 | – | –
CO[C@H]1C[C@H]2C(=C[C@@H]1Cl)[C@H]1C[N@@]2Cc2c(I)c3c(c(I)c21)OCO3 | 78 | > 100 | > 100 | 78 | 71 | 39 | – | –
CO[C@H]1C[C@H]2C(=C[C@@H]1c1ccc[nH]1)[C@H]1C[N@@]2Cc2cc3c(cc21)OCO3 | 86 | 67 | > 100 | 68 | 95 | 11 | – | –
C#CCO[C@H]1C=C2[C@H]3C[N@@](Cc4cc5c(cc43)OCO5)[C@H]2C[C@@H]1OC | 23 | 28 | 42 | 28 | 24 | 10 | – | –
CCO[C@H]1C=C2[C@H]3C[N@@](Cc4cc5c(cc43)OCO5)[C@H]2C[C@@H]1OC | 59 | > 100 | > 100 | 82 | > 100 | 40 | – | –
C=CCO[C@H]1C=C2[C@H]3C[N@@](Cc4cc5c(cc43)OCO5)[C@H]2C[C@@H]1OC | 10 | 14 | 20 | 20 | 7 | 7 | – | –
